# In PubChem BioAssay:
# Activity calls are given as the source filed them.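 How the source made its calls, unless noted: active means viability at or below 30% in both replicate assays; inconclusive means viability at or below 30% in just one of the two assays; inactive means the rest.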
# How the values were obtained:
# [1] = reduced viability of SK-BR-3 breast cancer cells – cell-based, 24 h, human, pilot screen (AID 572;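 active means viability at or below 10% of carrier control in both of two separate runs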;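 further: compound exposure lasted between 18 and 24 h rather than exactly 24 h; 100% = carrier-treated control wells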); conditions: SK-BR-3 viability, CellTiter-Glo luminescence, at 10 µM, stronger effect = lower value
# [2] = HUVEC growth inhibition – cell-based, human, primary screen (AID 575); conditions: HUVEC proliferation, CellTiter-Glo luminescence, 72 h; at 10 µM; stronger effect = lower value;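 further: 100% = median of untreated cell wells with 0.1% DMSO on each plate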
# Outline: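 System – primary HUVEC, no more than 12 passages · Medium – Low-serum (2% FBS) EBM, supplemented · Times – 72 h exposure, 37 °C, 5% CO2, 30 min RT equilibration · Measured by – luminescent ATP assay · Read-out – % viability relative to median vehicle-well signal on each plate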
# [3] = H69AR cell proliferation blockers – human, duplicate replicates, primary screen (AID 580;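 active means viability at or under a set limit in both replicates, limit being median viability minus 3 SD, cut at about 48% in these data, passing the limit was not always enough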;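 further: 100% = mean luminescence of untreated wells and 0% = no signal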); conditions: H69AR lung tumor cells viability, ATP luminescence, 72 h; at 10 µM; stronger effect = lower value
# [4] = MRP1 drug-resistance reversers in H69AR cells – cell-based, doxorubicin co-treatment, pilot screen (AID 601;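 active means viability loss from added drug above about 55%, and viability with drug at most 40%, in both replicates, limit read from the data, passing the limit was not always enough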); conditions: CellTiter-Glo, 72 h, at 10 µM; for differential viability (reversal): stronger effect = higher value
# [5] = yeast transport mutant growth inhibition pilot in 384-well plates, post-Golgi transport modulator project (AID 636; in the data active means inhibition above about 31%); conditions: absorbance 615 nm, about 18 h, stronger effect = higher value
# [6] = growth suppression of yeast trafficking mutant, preliminary HTS, modulators of trafficking downstream of Golgi apparatus project, 1536-format plate, OD 615 nm (AID 637; in the data active means inhibition above about 30%); conditions: yeast transport mutant growth, absorbance 615 nm, 18 h; stronger effect = higher value
# [7] = H69AR cells + 2 uM doxorubicin, measured here: viability with 2 uM doxorubicin, stronger effect = lower value
# [8] = H69AR cells, compound alone cytotoxicity
SMILES,viability [1],viability [2],viability [3],differential viability (reversal) ([4]; H69AR cells + 2 uM doxorubicin),"viability [4, 7]","viability [4, 8]",inhibition [5],inhibition [6]
CCOC(=O)c1ccc(NC(=O)CSC2=NC(=O)C(CC)C(=O)N2)cc1 (stereo not drawn),94% (inactive),65.8% (inactive),105% (inactive),22.1% (inactive),83.3%,105%,0.78% (inactive),-2.3% (inactive)
CCOC(=O)C1CN(S(=O)(=O)c2ccc(C)cc2)CCN1S(=O)(=O)c1ccc(C)cc1 (stereo not drawn),100% (inactive),101% (inactive),84.5% (inactive),-16.3% (inactive),101%,84.5%,-2.6% (inactive),-1.8% (inactive)
Cc1cc(C(=O)Nc2nc3c(s2)CCCC3)cs1,93% (inactive),67.5% (inactive),91.9% (inactive),14% (inactive),77.8%,91.9%,-0.14% (inactive),-7.58% (inactive)
Cn1c(=O)[nH]c(=O)c2c1nc(Br)n2CCCSc1nc2ccccc2o1,89% (inactive),36.2% (inactive),23.8% (active),-9.42% (inactive),33.3%,23.8%,-4.13% (inactive),-4.55% (inactive)
O=C1CCc2cc(OCCCCc3nnnn3C3CCCCC3)ccc2N1,98% (inactive),78.6% (inactive),101% (inactive),13% (inactive),88.2%,101%,1.82% (inactive),-4% (inactive)
CCC1CCCCN1C(=O)C1CC(c2cc(Cl)c(OC)cc2OC)=NO1 (stereo not drawn),86% (inactive),89.7% (inactive),96.6% (inactive),-4.29% (inactive),101%,96.6%,-2.86% (inactive),-3.77% (inactive)
Cc1ccc2nc(-c3ccc4c(c3)OCCO4)cc(C(=O)O)c2c1,89% (inactive),104% (inactive),101% (inactive),5.86% (inactive),95%,101%,-4.73% (inactive),-6% (inactive)
CC(C)(C)c1nnc(NC(=O)C2CCN(c3ncccn3)CC2)s1,105% (inactive),115% (inactive),101% (inactive),14.3% (inactive),86.6%,101%,-4.03% (inactive),-0.82% (inactive)
Cc1cnc(NC(=O)C2=C(O)c3ccccc3S(=O)(=O)N2C)s1,102% (inactive),84% (inactive),89.9% (inactive),0.62% (inactive),89.3%,89.9%,3.51% (inactive),-2.83% (inactive)
Cc1cc(C(=O)COC(=O)CCc2nc3ccccc3s2)c(C)n1C,94% (inactive),116% (inactive),101% (inactive),-5.69% (inactive),107%,101%,-3.7% (inactive),-5.09% (inactive)
COCCNC(=S)c1ccc(OC)cc1,118% (inactive),112% (inactive),86% (inactive),8.94% (inactive),77.1%,86%,-8.27% (inactive),5.27% (inactive)
CC(C)(C)NC(=O)CN(Cc1cccs1)C(=O)c1csnn1,96% (inactive),99.7% (inactive),105% (inactive),-2.3% (inactive),108%,105%,-7.12% (inactive),-0.36% (inactive)
CCOC(=O)Cn1nnc(-c2ccc(SC)cc2)n1,96% (inactive),100% (inactive),98% (inactive),5.72% (inactive),92.3%,98%,-8.38% (inactive),-4.36% (inactive)
COc1ccc(CC(=O)Nc2cc(Cl)ccc2O)cc1,110% (inactive),84.5% (inactive),81.1% (inactive),0.69% (inactive),80.4%,81.1%,-4.53% (inactive),-3.09% (inactive)
CCC(CC)C1C(C#N)=C(N)Oc2n[nH]c(C)c21 (stereo not drawn),85% (inactive),91.9% (inactive),24.9% (active),-44.6% (inactive),69.6%,24.9%,-6.22% (inactive),-0.18% (inactive)
CCC(C)NCC(O)COCc1ccc(Cl)cc1 (stereo not drawn),89% (inactive),101% (inactive),99.7% (inactive),11.5% (inactive),88.2%,99.7%,0.52% (inactive),-4.59% (inactive)
CC(C)(Oc1ccc(Cl)cc1)C(=O)NCc1ccncc1,111% (inactive),105% (inactive),94.2% (inactive),5.47% (inactive),88.7%,94.2%,-6.89% (inactive),-12.2% (inactive)
Cc1nc2nc(-c3cccnc3)nn2c(C)c1Cl,109% (inactive),87.4% (inactive),102% (inactive),12.9% (inactive),89.2%,102%,-3.78% (inactive),-3.27% (inactive)
CC(=O)OCC(=O)[C@@]1(OC(C)=O)[C@@H](C)C[C@H]2[C@@H]3C[C@H](F)C4=CC(=O)C=C[C@]4(C)[C@@]3(F)[C@@H](O)C[C@@]21C,119% (inactive),102% (inactive),94.5% (inactive),5.08% (inactive),89.5%,94.5%,-1.69% (inactive),7.33% (inactive)
COc1ccc(C(c2nnnn2C2CCCC2)N2CCC(C)CC2)c(OC)c1 (stereo not drawn),154% (inactive),91.4% (inactive),87.8% (inactive),-8.92% (inactive),96.7%,87.8%,-0.26% (inactive),-3.28% (inactive)
Cc1nn(-c2nc3ccccc3[nH]2)c(N)c1-c1ccccc1,97% (inactive),62.5% (inactive),41.3% (active),-27.6% (inactive),68.9%,41.3%,11.6% (inactive),2.7% (inactive)
N#CCc1nc2c3c4c(sc3ncn2n1)CCCC4,112% (inactive),23.6% (active),86.4% (inactive),8.27% (inactive),78.1%,86.4%,-5.54% (inactive),0.36% (inactive)
CCc1ccccc1NC(=O)CSC1=C(C#N)C(c2ccc(O)c(OC)c2)C2=C(CCCC2=O)N1 (stereo not drawn),112% (inactive),105% (inactive),47.9% (active),-30.2% (inactive),78.1%,47.9%,-8.08% (inactive),5.65% (inactive)
CN(C)C(=O)CN(C)S(=O)(=O)c1ccc(Cl)cc1,139% (inactive),98.9% (inactive),97.9% (inactive),-6.11% (inactive),104%,97.9%,-6.3% (inactive),1.82% (inactive)
O=C(O)c1ccc(C2SCC(=O)N2Cc2ccccc2)cc1 (stereo not drawn),95% (inactive),109% (inactive),96.9% (inactive),1.26% (inactive),95.6%,96.9%,-1.07% (inactive),0% (inactive)
CC(C)(C)NC(=O)CN(C(=O)C1CSC(=O)C1)c1ccc2c(c1)OCCO2 (stereo not drawn),92% (inactive),112% (inactive),91.5% (inactive),-1.13% (inactive),92.6%,91.5%,0.95% (inactive),-4.55% (inactive)
